Experimental data from ChEMBL document CHEMBL4251664, “Biocompatible Boron-Containing Prodrugs of Belinostat for the Potential Treatment of Solid Tumors” (ACS Med Chem Lett, 2018).

Tests used:
[1] = Drug level in human MDA-MB-231 cells treated with (E)-3-(3-(N-phenylsulfamoyl)phenyl)-N-(4-(4,4,5,5-tetramethyl-1,3,2-dioxaborolan-2-yl)benzyloxy)acrylamide measured after 1 to 6 days by UHPLC-MS/MS analysis; assay type: ADME, cell-based
Procedure, shortened: (§1)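 MDA-MB-231 or HeLa cells were incubated with the pinacol boronate prodrug, and culture medium was sampled daily from day 1 to day 6. The prodrug, boronic acid forms and belinostat were separated, identified and quantified by HPLC coupled to an Orbitrap mass spectrometer. Results are in ng/mL as mean ± SEM of triplicate experiments.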

[2] = Drug level in human HeLa cells treated with (E)-3-(3-(N-phenylsulfamoyl)phenyl)-N-(4-(4,4,5,5-tetramethyl-1,3,2-dioxaborolan-2-yl)benzyloxy)acrylamide measured after 1 to 6 days by UHPLC-MS/MS analysis; assay type: ADME, cell-based; procedure, shortened: as §1
[3] = system: MDA-MB-231; assay: Antiproliferative activity against human MDA-MB-231 cells after 72 hrs by resazurin dye based fluorescence assay; assay type: functional, cell-based; settings: MDA-MB-231, 72 h
[4] = system: A549; assay: Antiproliferative activity against human A549 cells after 72 hrs by resazurin dye based fluorescence assay; assay type: functional, cell-based; settings: A549, 72 h
[5] = system: HeLa; assay: Antiproliferative activity against human HeLa cells after 72 hrs by resazurin dye based fluorescence assay; assay type: functional, cell-based
[6] = system: MDA-MB-231; assay: Prodrug conversion in human MDA-MB-231 cells assessed as belinostat level after 1 day by UHPLC-MS/MS analysis; assay type: ADME, cell-based; settings: mda-mb-231, 24 h; procedure, shortened: as §1
[7] = system: MDA-MB-231; assay: Prodrug conversion in human MDA-MB-231 cells assessed as belinostat level after 2 days by UHPLC-MS/MS analysis; assay type: ADME, cell-based; settings: mda-mb-231, 48 h; procedure, shortened: as §1
[8] = system: MDA-MB-231; assay: Prodrug conversion in human MDA-MB-231 cells assessed as belinostat level after 3 days by UHPLC-MS/MS analysis; assay type: ADME, cell-based; settings: mda-mb-231, 72 h; procedure, shortened: as §1
[9] = system: MDA-MB-231; assay: Prodrug conversion in human MDA-MB-231 cells assessed as belinostat level after 4 days by UHPLC-MS/MS analysis; assay type: ADME, cell-based; settings: mda-mb-231, 96 h; procedure, shortened: as §1
[10] = system: MDA-MB-231; assay: Prodrug conversion in human MDA-MB-231 cells assessed as belinostat level after 5 days by UHPLC-MS/MS analysis; assay type: ADME, cell-based; settings: mda-mb-231, 120 h; procedure, shortened: as §1
[11] = system: MDA-MB-231; assay: Prodrug conversion in human MDA-MB-231 cells assessed as belinostat level after 6 days by UHPLC-MS/MS analysis; assay type: ADME, cell-based; settings: mda-mb-231, 144 h; procedure, shortened: as §1
[12] = system: HeLa; assay: Prodrug conversion in human HeLa cells assessed as belinostat level after 1 day by UHPLC-MS/MS analysis; assay type: ADME, cell-based; settings: 24 h; procedure, shortened: as §1
[13] = system: HeLa; assay: Prodrug conversion in human HeLa cells assessed as belinostat level after 2 days by UHPLC-MS/MS analysis; assay type: ADME, cell-based; settings: 48 h; procedure, shortened: as §1
[14] = system: HeLa; assay: Prodrug conversion in human HeLa cells assessed as belinostat level after 3 days by UHPLC-MS/MS analysis; assay type: ADME, cell-based; settings: 72 h; procedure, shortened: as §1
[15] = system: HeLa; assay: Prodrug conversion in human HeLa cells assessed as belinostat level after 4 days by UHPLC-MS/MS analysis; assay type: ADME, cell-based; settings: 96 h; procedure, shortened: as §1
[16] = system: HeLa; assay: Prodrug conversion in human HeLa cells assessed as belinostat level after 5 days by UHPLC-MS/MS analysis; assay type: ADME, cell-based; settings: 120 h; procedure, shortened: as §1
[17] = system: HeLa; assay: Prodrug conversion in human HeLa cells assessed as belinostat level after 6 days by UHPLC-MS/MS analysis; assay type: ADME, cell-based; settings: 144 h; procedure, shortened: as §1
[18] = system: MDA-MB-231; assay: Prodrug conversion in human MDA-MB-231 cells assessed as (E)-3-((3-(3-(N-phenylsulfamoyl)phenyl)acrylamidooxy)methyl)phenylboronic acid level after 1 day by UHPLC-MS/MS analysis; assay type: ADME, cell-based; settings: mda-mb-231, 24 h; procedure, shortened: as §1
[19] = system: MDA-MB-231; assay: Prodrug conversion in human MDA-MB-231 cells assessed as (E)-3-((3-(3-(N-phenylsulfamoyl)phenyl)acrylamidooxy)methyl)phenylboronic acid level after 2 days by UHPLC-MS/MS analysis; assay type: ADME, cell-based; settings: mda-mb-231, 48 h; procedure, shortened: as §1
[20] = system: MDA-MB-231; assay: Prodrug conversion in human MDA-MB-231 cells assessed as (E)-3-((3-(3-(N-phenylsulfamoyl)phenyl)acrylamidooxy)methyl)phenylboronic acid level after 3 days by UHPLC-MS/MS analysis; assay type: ADME, cell-based; settings: mda-mb-231, 72 h; procedure, shortened: as §1
[21] = system: MDA-MB-231; assay: Prodrug conversion in human MDA-MB-231 cells assessed as (E)-3-((3-(3-(N-phenylsulfamoyl)phenyl)acrylamidooxy)methyl)phenylboronic acid level after 4 days by UHPLC-MS/MS analysis; assay type: ADME, cell-based; settings: mda-mb-231, 96 h; procedure, shortened: as §1
[22] = system: MDA-MB-231; assay: Prodrug conversion in human MDA-MB-231 cells assessed as (E)-3-((3-(3-(N-phenylsulfamoyl)phenyl)acrylamidooxy)methyl)phenylboronic acid level after 5 days by UHPLC-MS/MS analysis; assay type: ADME, cell-based; settings: mda-mb-231, 120 h; procedure, shortened: as §1
[23] = system: MDA-MB-231; assay: Prodrug conversion in human MDA-MB-231 cells assessed as (E)-3-((3-(3-(N-phenylsulfamoyl)phenyl)acrylamidooxy)methyl)phenylboronic acid level after 6 days by UHPLC-MS/MS analysis; assay type: ADME, cell-based; settings: mda-mb-231, 144 h; procedure, shortened: as §1
[24] = system: HeLa; assay: Prodrug conversion in human HeLa cells assessed as (E)-3-((3-(3-(N-phenylsulfamoyl)phenyl)acrylamidooxy)methyl)phenylboronic acid level after 1 day by UHPLC-MS/MS analysis; assay type: ADME, cell-based; settings: 24 h; procedure, shortened: as §1
[25] = system: HeLa; assay: Prodrug conversion in human HeLa cells assessed as (E)-3-((3-(3-(N-phenylsulfamoyl)phenyl)acrylamidooxy)methyl)phenylboronic acid level after 2 days by UHPLC-MS/MS analysis; assay type: ADME, cell-based; settings: 48 h; procedure, shortened: as §1
[26] = system: HeLa; assay: Prodrug conversion in human HeLa cells assessed as (E)-3-((3-(3-(N-phenylsulfamoyl)phenyl)acrylamidooxy)methyl)phenylboronic acid level after 3 days by UHPLC-MS/MS analysis; assay type: ADME, cell-based; settings: 72 h; procedure, shortened: as §1
[27] = system: HeLa; assay: Prodrug conversion in human HeLa cells assessed as (E)-3-((3-(3-(N-phenylsulfamoyl)phenyl)acrylamidooxy)methyl)phenylboronic acid level after 4 days by UHPLC-MS/MS analysis; assay type: ADME, cell-based; settings: 96 h; procedure, shortened: as §1
[28] = system: HeLa; assay: Prodrug conversion in human HeLa cells assessed as (E)-3-((3-(3-(N-phenylsulfamoyl)phenyl)acrylamidooxy)methyl)phenylboronic acid level after 5 days by UHPLC-MS/MS analysis; assay type: ADME, cell-based; settings: 120 h; procedure, shortened: as §1
[29] = system: HeLa; assay: Prodrug conversion in human HeLa cells assessed as (E)-3-((3-(3-(N-phenylsulfamoyl)phenyl)acrylamidooxy)methyl)phenylboronic acid level after 6 days by UHPLC-MS/MS analysis; assay type: ADME, cell-based; settings: 144 h; procedure, shortened: as §1
[30] = system: MCF7; assay: Antiproliferative activity against human MCF7 cells after 72 hrs by resazurin dye based fluorescence assay; assay type: functional, cell-based; settings: MCF7, 72 h
[31] = system: MCF-10A; assay: Cytotoxicity against human MCF10A cells assessed as reduction in cell proliferation at 10 uM after 72 hrs by resazurin dye based fluorescence assay
[32] = system: MCF7; assay: Antitumor activity against human MCF7 cells implanted in ovariectomized nu/nu mouse assessed as tumor volume at 10 mg/kg, sc administered once daily for 22 days measured on day 12 during compound dosing (reference value: 869 +/- 173 mm3); assay type: functional
[33] = system: MCF7; assay: Antitumor activity against human MCF7 cells implanted in ovariectomized nu/nu mouse assessed as tumor volume at 10 mg/kg, sc administered once daily for 22 days measured post last dose (reference value: 869 +/- 173 mm3); assay type: functional
[34] = system: MCF7; assay: Antitumor activity against human MCF7 cells implanted in ovariectomized nu/nu mouse assessed as tumor weight at 10 mg/kg, sc administered once daily for 22 days measured post last dose (reference value: 743 +/- 142 mg); assay type: functional
[35] = system: MCF7; assay: Antitumor activity against human MCF7 cells implanted in ovariectomized nu/nu mouse assessed as tumor volume at 10 mg/kg, sc administered once daily for 22 days measured post last dose relative to control; assay type: functional
[36] = system: MCF7; assay: Antitumor activity against human MCF7 cells implanted in ovariectomized nu/nu mouse assessed as tumor growth inhibition at 10 mg/kg, sc administered once daily for 22 days measured post last dose relative to control; assay type: functional; settings: 528 h, read-out: TGI
[37] = system: Mus musculus; assay: Toxicity in ovariectomized nu/nu mouse implanted with human MCF7 cells assessed as effect on body weight at 10 mg/kg, sc administered once daily for 22 days; assay type: organism-based; settings: in vivo, 528 h
Procedure, shortened: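 MCF-7 xenograft in mice, dosed 10 mg/kg/day by subcutaneous injection alongside a vehicle group. Treatment ran 22 days. Body weights were compared with the vehicle group, and tumour volume was measured over the same period. At the end, mice were sacrificed and tumours removed.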

[38] = Drug uptake in tumor of ovariectomized nu/nu mouse implanted with human MCF7 cells at 10 mg/kg, sc administered once daily for 22 days measured post last dose by HPLC-MS/MS analysis; assay type: ADME, organism-based, Neoplasm; settings: female, read-out: Drug uptake
Procedure, shortened: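 After 22 days of 10 mg/kg/day subcutaneous dosing in MCF-7 xenograft mice, animals were sacrificed. Tumours were excised, homogenized and extracted, then analysed by HPLC–MS/MS for belinostat and the free boronic acid. Results are expressed as ng/g tissue.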

SMILES: O=C(/C=C/c1cccc(S(=O)(=O)Nc2ccccc2)c1)NOCc1ccc(B(O)O)cc1
- Drug metabolism [1]: Metabolite_Detected
- Drug metabolism [2]: Metabolite_Detected

SMILES: O=C(/C=C/c1cccc(S(=O)(=O)Nc2ccccc2)c1)NOCc1cccc(B(O)O)c1
- IC50 [3]: 2200 nM
- IC50 [4]: 6580 nM
- IC50 [5]: 12900 nM

SMILES: CC1(C)OB(c2cccc(CONC(=O)/C=C/c3cccc(S(=O)(=O)Nc4ccccc4)c3)c2)OC1(C)C
- IC50 [3]: 2030 nM
- IC50 [4]: 3600 nM
- IC50 [5]: 8320 nM
- Drug metabolism [6]: Metabolite_Notdetected
- Drug metabolism [7]: Metabolite_Notdetected
- Drug metabolism [8]: Metabolite_Notdetected
- Drug metabolism [9]: Metabolite_Notdetected
- Drug metabolism [10]: Metabolite_Notdetected
- Drug metabolism [11]: Metabolite_Notdetected
- Drug metabolism [12]: Metabolite_Notdetected
- Drug metabolism [13]: Metabolite_Notdetected
- Drug metabolism [14]: Metabolite_Notdetected
- Drug metabolism [15]: Metabolite_Notdetected
- Drug metabolism [16]: Metabolite_Notdetected
- Drug metabolism [17]: Metabolite_Notdetected
- Drug metabolism [18]: 359.1 ng/mL
- Drug metabolism [19]: 262.9 ng/mL
- Drug metabolism [20]: 199 ng/mL
- Drug metabolism [21]: 198.8 ng/mL
- Drug metabolism [22]: 168.5 ng/mL
- Drug metabolism [23]: 155.8 ng/mL
- Drug metabolism [24]: 303.2 ng/mL
- Drug metabolism [25]: 188.6 ng/mL
- Drug metabolism [26]: 147.9 ng/mL
- Drug metabolism [27]: 134.7 ng/mL
- Drug metabolism [28]: 97.2 ng/mL
- Drug metabolism [29]: 66.6 ng/mL

SMILES: O=C(/C=C/c1cccc(S(=O)(=O)Nc2ccccc2)c1)NO [BELINOSTAT]
- IC50 [3]: 62 nM
- IC50 [4]: 77 nM
- IC50 [5]: 87 nM
- IC50 [30]: 96 nM
- Activity [31]: Non-Toxic
- Activity [32]: 167 mm3
- Activity [33]: 194 mm3
- Activity [34]: 167 mg
- T/C [35]: 22.3%
- inhibition in vivo at 10 mg/kg [36]: 77.7%
- Activity [37]: Non-Toxic
- concentration at 528 h [38]: 23.4 ng/g
